Data from ChEMBL document CHEMBL1129475, “Water soluble inhibitors of topoisomerase I: quaternary salt derivatives of camptothecin” (J Med Chem, 1996).
pIC50: −log10 of the molar value. Values after ≈ are worked out from the molar mass of the structure shown.

Assays:
[1] = tested on: SK-OV-3; assay: Human tumor cell cytotoxicity assay was performed using MTT (SK-OV3 cell line ); type: functional, cell-based
[2] = tested on: SK-VLB; assay: Human tumor cell cytotoxicity assay was performed using MTT (SKVLB cell line ); type: functional, cell-based
[3] = MDR ratio is defined as the quotient of SKVLB IC50/SKOV3 IC50; type: functional
Procedure, shortened: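 Ratio of SKVLB IC50 to SKOV3 IC50, each from the 96 h MTT cytotoxicity assay with a four-parameter logistic fit.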

[4] = Solubility was measured in D2O using 1H NMR integration of the C-20 ethyl group against internal standard 1,4-dioxane; type: physicochemical
Procedure, shortened: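 Compound equilibrated ≥30 min in D2O containing 1,4-dioxane (0.015 M standardized solution) as internal standard, then filtered. 300-MHz ¹H spectrum; the C-18 methyl triplet at 0.8–0.9 ppm was integrated against the dioxane signal at 3.75 ppm.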

[5] = tested on: HT-29; assay: Human tumor cell cytotoxicity assay was performed using MTT (HT-29 cell line ); type: functional, cell-based
[6] = tested on: Mus musculus; assay: Delay in tumor growth in drug treated animals compared to controls at a dose of 100(mg/kg); type: functional
Procedure, shortened: (§1)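 Tumor growth delay in nude mice with HT-29 xenografts, N=6. The dose from a single s.c. bolus in tumor-free mice was split into three s.c. portions given over one day. T/C = difference in days for tumors to reach 500% of initial volume, treated versus control.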

[7] = species on record: Mus musculus; assay: Maximally tolerated dose that caused <=30% body weight loss in mice; type: functional
Procedure, shortened: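 Highest single s.c. bolus dose in tumor-free nude mice causing ≤30% body weight loss.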

[8] = tested on: Mus musculus; assay: Delay in tumor growth in drug treated animals compared to controls at a dose of 48(mg/kg); type: functional; procedure, shortened: as §1
[9] = tested on: Mus musculus; assay: Efficacy against HT-29 human colon xenograft infected mice expressed as tumor growth ratio at dose 9 mg/Kg; type: functional
Procedure, shortened: (§2)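 Female nu/nu mice (18-24 g) bearing subcutaneous HT-29 flank tumours, N=6 per group. Dosed subcutaneously twice weekly for 5 weeks over a dose range that included the highest dose, which was set in naive mice. Caliper volume = length×width²/2. T/B = group mean tumour volume at end of treatment divided by initial mean volume.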

[10] = tested on: Mus musculus; assay: Delay in tumor growth in drug treated animals compared to controls at a dose of 54(mg/kg); type: functional
[11] = tested on: Mus musculus; assay: Efficacy against HT-29 human colon xenograft infected mice expressed as tumor growth ratio at dose 11 mg/Kg; type: functional; procedure, shortened: as §2
[12] = tested on: Mus musculus; assay: Mean body weight loss for animals in all experimental conditions at dose 11 mg/Kg in HT-29 human colon xenograft infected mice; type: functional
Procedure, shortened: (§3)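 Female nu/nu mice (18-24 g) carrying subcutaneous HT-29 flank tumors; N=6 per group. Compound given s.c. twice weekly for 5 weeks over a dose range including the highest dose found in naive mice. Caliper tumor volume = length×width²/2. T/B = tumor volume at end of treatment over initial volume. Body weight monitored; mean weight loss per group.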

[13] = tested on: Mus musculus; assay: Compound was tested for number of deaths of the animals at a dose of 9 mg/Kg in mice; type: ADME, organism-based; conditions: in vivo; procedure, shortened: as §3
[14] = tested on: Mus musculus; assay: Compound was tested for number of deaths of the animals at a dose of 11 mg/Kg in mice; type: ADME, organism-based; conditions: in vivo; procedure, shortened: as §3
[15] = tested on: Mus musculus; assay: Mean body weight loss for animals in all experimental conditions at dose 9 mg/Kg in HT-29 human colon xenograft infected mice; type: functional
Procedure, shortened: (§4)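 HT-29 subcutaneous xenografts in female nu/nu mice, N=6 per group. Subcutaneous dosing twice weekly for 5 weeks. Body weight was monitored and reported as mean percent loss per group. A loss of 30% or more was considered lethal.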

[16] = tested on: Mus musculus; assay: Efficacy against HT-29 human colon xenograft infected mice expressed as tumor growth ratio at dose 5 mg/Kg; type: functional; procedure, shortened: as §2
[17] = tested on: Mus musculus; assay: Compound was tested for number of deaths of the animals at a dose of 5 mg/Kg in mice; type: ADME, organism-based; conditions: in vivo; procedure, shortened: as §3
[18] = tested on: Mus musculus; assay: Mean body weight loss for animals in all experimental conditions at dose 7 mg/Kg in HT-29 human colon xenograft infected mice; type: functional; procedure, shortened: as §4
[19] = tested on: Mus musculus; assay: Efficacy against HT-29 human colon xenograft infected mice expressed as tumor growth ratio at dose 7 mg/Kg; type: functional; procedure, shortened: as §2
[20] = tested on: Mus musculus; assay: Compound was tested for number of deaths of the animals at a dose of 7 mg/Kg in mice; type: ADME, organism-based; conditions: in vivo; procedure, shortened: as §3
[21] = tested on: Mus musculus; assay: Mean body weight loss for animals in all experimental conditions at dose 5 mg/Kg in HT-29 human colon xenograft infected mice; type: functional; procedure, shortened: as §4
[22] = tested on: Mus musculus; assay: Delay in tumor growth in drug treated animals compared to controls at a dose of 80(mg/kg); type: functional; procedure, shortened: as §1
[23] = tested on: Mus musculus; assay: Compound was tested for number of deaths of the animals at a dose of 12 mg/Kg in mice; type: ADME, organism-based; conditions: in vivo; procedure, shortened: as §3
[24] = tested on: Mus musculus; assay: Mean body weight loss for animals in all experimental conditions at dose 14 mg/Kg in HT-29 human colon xenograft infected mice; type: functional; procedure, shortened: as §3
[25] = tested on: Mus musculus; assay: Mean body weight loss for animals in all experimental conditions at dose 12 mg/Kg in HT-29 human colon xenograft infected mice; type: functional; procedure, shortened: as §3
[26] = tested on: Mus musculus; assay: Efficacy against HT-29 human colon xenograft infected mice expressed as tumor growth ratio at dose 14 mg/Kg; type: functional; procedure, shortened: as §3
[27] = tested on: Mus musculus; assay: Compound was tested for number of deaths of the animals at a dose of 14 mg/Kg in mice; type: ADME, organism-based; conditions: in vivo; procedure, shortened: as §3
[28] = tested on: Mus musculus; assay: Efficacy against HT-29 human colon xenograft infected mice expressed as tumor growth ratio at dose 12 mg/Kg; type: functional; procedure, shortened: as §3
[29] = tested on: Mus musculus; assay: Mean body weight loss for animals in all experimental conditions at dose 8 mg/Kg in HT-29 human colon xenograft infected mice; type: functional; procedure, shortened: as §3
[30] = tested on: Mus musculus; assay: Efficacy against HT-29 human colon xenograft infected mice expressed as tumor growth ratio at dose 8 mg/Kg; type: functional; procedure, shortened: as §3
[31] = tested on: Mus musculus; assay: Compound was tested for number of deaths of the animals at a dose of 8 mg/Kg in mice; type: ADME, organism-based; conditions: in vivo; procedure, shortened: as §3
[32] = tested on: Mus musculus; assay: Compound was tested for number of deaths of the animals at a dose of 9.5 mg/Kg in mice; type: ADME, organism-based; conditions: in vivo; procedure, shortened: as §3
[33] = tested on: Mus musculus; assay: Mean body weight loss for animals in all experimental conditions at dose 9.5 mg/Kg in HT-29 human colon xenograft infected mice; type: functional; procedure, shortened: as §3
[34] = tested on: Mus musculus; assay: Efficacy against HT-29 human colon xenograft infected mice expressed as tumor growth ratio at dose 10.5 mg/Kg; type: functional; procedure, shortened: as §3
[35] = tested on: Mus musculus; assay: Mean body weight loss for animals in all experimental conditions at dose 10.5 mg/Kg in HT-29 human colon xenograft infected mice; type: functional; procedure, shortened: as §3
[36] = tested on: Mus musculus; assay: Compound was tested for number of deaths of the animals at a dose of 10.5 mg/Kg in mice; type: ADME, organism-based; conditions: in vivo; procedure, shortened: as §3
[37] = tested on: Mus musculus; assay: Efficacy against HT-29 human colon xenograft infected mice expressed as tumor growth ratio at dose 9.5 mg/Kg; type: functional; procedure, shortened: as §3

| Structure (SMILES) | pIC50 [1] | pIC50 [2] | Ratio [3] | solubility [4] [µg/mL] | pIC50 [5] | MTD [7] [mg/kg] | further results |
| --- | --- | --- | --- | --- | --- | --- | --- |
| CC[C@@]1(O)C(=O)OCc2c1cc1n(c2=O)Cc2c-1nc1cc3c(cc1c2C[n+]1ccccn1)OCCO3 | 7.16 | 7.03 | 1 | 910 |  |  |  |
| COc1cccc2c1C(=O)c1c(O)c3c(c(O)c1C2=O)C[C@@](O)(C(=O)CO)C[C@@H]3O[C@H]1C[C@H](N)[C@H](O)[C@H](C)O1 [DOXORUBICIN] |  |  | 160 | > 2000 |  |  |  |
| CC[C@@]1(O)C(=O)OCc2c1cc1n(c2=O)Cc2c-1nc1cc3c(cc1c2Cn1ccnc1)OCO3 |  |  |  | < 500 |  |  |  |
| CC[C@@]1(O)C(=O)OCc2c1cc1n(c2=O)Cc2c-1nc1cc3c(cc1c2Cn1ccnc1)OCCO3 |  |  |  | < 500 |  |  |  |
| CC[C@@]1(O)C(=O)OCc2c1cc1n(c2=O)Cc2c-1nc1cc3c(cc1c2C[n+]1cccc(CO)c1)OCO3 | 7.96 | 7.64 | 2 | > 4400 | 7.89 | >100 | T/C [6]: 9 days |
| CC[C@@]1(O)C(=O)OCc2c1cc1n(c2=O)Cc2c-1nc1cc3c(cc1c2C[n+]1ccccc1)OCO3 | 7.13 | 7.14 | 1 | > 4500 | 7.15 | >100 | T/C [6]: 4 days |
| CC[C@@]1(O)C(=O)OCc2c1cc1n(c2=O)Cc2c-1nc1cc3c(cc1c2C[n+]1ccccn1)OCO3 | 7.08 | 6.89 | 2 | > 3100 |  |  |  |
| CC[C@@]1(O)C(=O)OCc2c1cc1n(c2=O)Cc2c-1nc1cc3c(cc1c2C[n+]1ccncc1)OCO3 | 8.22 | 7.64 | 4 | 1400 | 7.34 | 80 | T/C [8]: 11 days |
| CC[C@@]1(O)C(=O)OCc2c1cc1n(c2=O)Cc2c-1nc1cc3c(cc1c2C[n+]1ccccc1)OCCO3 | 7.07 | 7.08 | 1 | 1800 | 7.08 |  |  |
| CC[C@@]1(O)C(=O)OCc2c1cc1n(c2=O)Cc2cc3c(CN(C)C)c(O)ccc3nc2-1 [TOPOTECAN] |  |  |  | 2100 (≈ 4.98 mM) |  | 54 | Efficacy [9]: 4.3; T/C [10]: 10 days; Efficacy [11]: 2.9; BW loss [12]: 23%; Deaths [13]: 2; Deaths [14]: 0; BW loss [15]: 17%; Efficacy [16]: 8.6; Deaths [17]: 0; BW loss [18]: 11%; Efficacy [19]: 7; Deaths [20]: 0; BW loss [21]: 15% |
| CC[C@@]1(O)C(=O)OCc2c1cc1n(c2=O)Cc2c-1nc1cc3c(cc1c2C[n+]1cccc(CO)c1)OCCO3 |  |  |  | 1200 |  |  |  |
| CC[C@@]1(O)C(=O)OCc2c1cc1n(c2=O)Cc2c-1nc1cc3c(cc1c2C[n+]1ccc(CO)cc1)OCCO3 |  |  |  | 1100 |  |  |  |
| CC[C@@]1(O)C(=O)OCc2c1cc1n(c2=O)Cc2c-1nc1cc3c(cc1c2C[n+]1ccncc1)OCCO3 | 7.96 | 6.06 | 80 | 1400 | 7.80 | 100 | T/C [22]: 14 days; Deaths [23]: 0; BW loss [24]: 13%; BW loss [25]: 27%; Efficacy [26]: 0.32; Deaths [27]: 0; Efficacy [28]: 0.7; BW loss [29]: 21%; Efficacy [30]: 2.1; Deaths [31]: 0 |
| CC[C@@]1(O)C(=O)OCc2c1cc1n(c2=O)Cc2c-1nc1cc3c(cc1c2Cn1cc[n+](C)c1)OCCO3 |  |  |  | 1300 |  |  |  |
| CC[C@@]1(O)C(=O)OCc2c1cc1n(c2=O)Cc2c-1nc1cc3c(cc1c2Cn1cc[n+](C)c1)OCO3 | 6.96 | 6.00 | 9 | > 3500 | 7.12 | 100 | Deaths [32]: 0; BW loss [33]: 4%; Efficacy [34]: 3.84; Efficacy [11]: 2.85; BW loss [12]: 16%; Deaths [14]: 0; BW loss [35]: 12%; T/C [6]: 14 days; Deaths [36]: 0; Efficacy [37]: 6.74 |
